ChEMBL document CHEMBL3351863, “Optimization of 2-phenyl-pyrimidine-4-carboxamides towards potent, orally bioavailable and selective P2Y(12) antagonists for inhibition of platelet aggregation” (Bioorg Med Chem Lett, 2014)

What was measured:
Liver microsome [1] = experiment: Metabolic stability assay in rat liver microsomes assessed as parent drug disappearance at 1 uM after 20 mins by HPLC and mass spectrometry method; type: ADME
Cytochrome P450 3A4 [2] = biological target: T1, Cytochrome P450 3A4 (Homo sapiens, UniProt P08684); experiment: Inhibition of CYP3A4 in human liver microsomes assessed as reduction in testosterone 6beta-hydroxylation; type: ADME
[3] = Solubility in neutral pH; type: physicochemical
P2Y purinoceptor 12 = P2Y purinoceptor 12 (Homo sapiens, UniProt Q9H244); experiment: Displacement of [3H]-2-methyl-thio-adenosine 5'-diphosphate from human recombinant P2Y12 expressed in CHO cell membranes by scintillation counting method
Procedure, shortened: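 CHO cells expressing recombinant P2Y₁₂ receptors, incubated with tritium-labeled 2-methyl-thio-adenosine 5'-diphosphate plus test compound; IC₅₀ from displacement curves, each point in triplicate; reference compound run with every compound set, and set re-analyzed if its IC₅₀ fell outside pre-set 95% confidence interval.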

Platelet [4] = experiment: Inhibition of ADP-induced platelet aggregation in human platelet rich plasma assessed as remaining activity at 1000 nM by in-vitro light transmission aggregometry assay; type: functional
Procedure, shortened: (§1)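 Light transmission aggregometry in human platelet-rich plasma; compound incubated, aggregation triggered with 3 µM ADP; remaining activity (RA) recorded at a single compound level (1000, 500 or 100 nM).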

[5] = Solubility in basic pH; type: physicochemical
Liver microsome [6] = experiment: Metabolic stability assay in human liver microsomes assessed as parent drug disappearance at 1 uM after 20 mins by HPLC and mass spectrometry method; type: ADME
[7] = biological target: Voltage-gated inwardly rectifying potassium channel KCNH2 (Homo sapiens, UniProt Q12809); experiment: Inhibition of human ERG expressed in HEK cells by patch-clamp assay; type: cell-based; details: hek293
Platelet [8] = experiment: Inhibition of ADP-induced platelet aggregation in human platelet rich plasma assessed as remaining activity at 500 nM by in-vitro light transmission aggregometry assay; type: functional; procedure, shortened: as §1
Cytochrome P450 2C9 = Cytochrome P450 2C9 (Homo sapiens, UniProt P11712); experiment: Inhibition of CYP2C9 in human liver microsomes assessed as reduction in diclofenac 4'-hydroxylation; type: ADME
Cytochrome P450 3A4 [9] = biological target: T1, Cytochrome P450 3A4; experiment: Inhibition of CYP3A4 in human liver microsomes assessed as reduction in midazolam 1'-hydroxylation; type: ADME
Cytochrome P450 2D6 = Cytochrome P450 2D6 (Homo sapiens, UniProt P10635); experiment: Inhibition of CYP2D6 in human liver microsomes assessed as reduction in dextromethorphan-O demethylation; type: ADME
Platelet [10] = experiment: Inhibition of ADP-induced platelet aggregation in human platelet rich plasma by in-vitro light transmission aggregometry assay; type: functional
Procedure, shortened: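 Human platelet-rich plasma incubated with compound, aggregation induced by 3 µM ADP and read by light transmission aggregometry; IC₅₀ derived from concentration–response curve.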

[11] = Potency shift, ratio of IC50 for inhibition of ADP-induced platelet aggregation in human platelet rich plasma to IC50 for displacement of [3H]-2-methyl-thio-adenosine 5'-diphosphate from human recombinant P2Y12 expressed in CHO cell membranes
Platelet [12] = experiment: Inhibition of ADP-induced platelet aggregation in human platelet rich plasma assessed as remaining activity at 100 nM by in-vitro light transmission aggregometry assay; type: functional; procedure, shortened: as §1

Sequence of Cytochrome P450 2D6 (P10635 whole entry): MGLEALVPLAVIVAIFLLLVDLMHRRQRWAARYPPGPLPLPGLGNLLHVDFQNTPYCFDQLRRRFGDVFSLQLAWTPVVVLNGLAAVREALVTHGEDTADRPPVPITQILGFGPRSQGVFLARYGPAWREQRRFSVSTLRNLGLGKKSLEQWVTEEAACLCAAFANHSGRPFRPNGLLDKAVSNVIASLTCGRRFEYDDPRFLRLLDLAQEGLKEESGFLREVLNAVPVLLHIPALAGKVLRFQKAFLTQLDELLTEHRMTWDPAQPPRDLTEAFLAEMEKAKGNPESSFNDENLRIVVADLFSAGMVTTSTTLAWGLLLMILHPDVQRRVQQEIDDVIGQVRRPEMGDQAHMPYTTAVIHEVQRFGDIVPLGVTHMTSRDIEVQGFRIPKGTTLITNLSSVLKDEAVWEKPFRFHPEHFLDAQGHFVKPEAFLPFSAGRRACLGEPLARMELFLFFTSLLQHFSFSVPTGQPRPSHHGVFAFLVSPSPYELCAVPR
Sequence of Voltage-gated inwardly rectifying potassium channel KCNH2 (Q12809 whole entry): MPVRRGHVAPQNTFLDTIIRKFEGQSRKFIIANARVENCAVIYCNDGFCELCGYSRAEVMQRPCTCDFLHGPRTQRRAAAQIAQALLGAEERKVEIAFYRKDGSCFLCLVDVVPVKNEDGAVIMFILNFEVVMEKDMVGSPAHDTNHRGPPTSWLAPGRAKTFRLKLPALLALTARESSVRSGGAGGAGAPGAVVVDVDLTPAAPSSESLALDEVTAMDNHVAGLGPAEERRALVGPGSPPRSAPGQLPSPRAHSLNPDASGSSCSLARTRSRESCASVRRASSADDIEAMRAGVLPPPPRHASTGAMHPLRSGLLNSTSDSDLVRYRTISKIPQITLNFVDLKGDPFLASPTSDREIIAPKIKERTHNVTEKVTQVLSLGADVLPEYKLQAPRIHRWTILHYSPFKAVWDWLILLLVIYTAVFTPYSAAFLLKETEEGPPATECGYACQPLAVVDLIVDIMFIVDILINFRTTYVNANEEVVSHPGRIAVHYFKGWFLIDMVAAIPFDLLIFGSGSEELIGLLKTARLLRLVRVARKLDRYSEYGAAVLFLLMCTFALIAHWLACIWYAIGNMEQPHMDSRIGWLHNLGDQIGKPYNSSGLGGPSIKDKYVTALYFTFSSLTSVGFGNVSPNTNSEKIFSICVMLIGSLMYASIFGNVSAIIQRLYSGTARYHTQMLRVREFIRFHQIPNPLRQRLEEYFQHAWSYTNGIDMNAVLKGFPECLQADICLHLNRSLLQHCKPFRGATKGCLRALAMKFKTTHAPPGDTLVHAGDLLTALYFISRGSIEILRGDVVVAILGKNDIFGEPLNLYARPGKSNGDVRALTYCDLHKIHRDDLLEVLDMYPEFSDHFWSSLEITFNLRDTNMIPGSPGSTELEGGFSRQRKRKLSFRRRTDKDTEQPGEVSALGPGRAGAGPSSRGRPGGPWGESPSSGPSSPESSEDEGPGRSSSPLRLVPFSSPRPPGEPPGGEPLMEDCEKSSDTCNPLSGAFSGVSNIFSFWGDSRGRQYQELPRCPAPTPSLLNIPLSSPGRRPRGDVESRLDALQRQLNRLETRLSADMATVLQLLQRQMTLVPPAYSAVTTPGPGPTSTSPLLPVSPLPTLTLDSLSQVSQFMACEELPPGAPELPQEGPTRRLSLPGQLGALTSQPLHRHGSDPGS
Sequence of Cytochrome P450 2C9 (P11712 whole entry): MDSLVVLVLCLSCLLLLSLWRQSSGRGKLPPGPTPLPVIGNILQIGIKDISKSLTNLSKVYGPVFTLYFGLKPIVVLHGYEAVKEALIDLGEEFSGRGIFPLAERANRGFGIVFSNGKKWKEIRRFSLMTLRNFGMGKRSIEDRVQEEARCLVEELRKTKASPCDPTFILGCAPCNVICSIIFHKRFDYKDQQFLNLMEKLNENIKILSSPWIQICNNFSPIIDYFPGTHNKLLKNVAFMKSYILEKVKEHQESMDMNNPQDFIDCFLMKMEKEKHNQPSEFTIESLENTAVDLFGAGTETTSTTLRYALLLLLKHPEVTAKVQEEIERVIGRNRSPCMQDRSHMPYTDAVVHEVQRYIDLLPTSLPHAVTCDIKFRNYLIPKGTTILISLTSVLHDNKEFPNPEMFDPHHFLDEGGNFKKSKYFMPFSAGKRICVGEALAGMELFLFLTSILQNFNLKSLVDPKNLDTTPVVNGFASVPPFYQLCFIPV
T1 sequence (P08684 whole entry): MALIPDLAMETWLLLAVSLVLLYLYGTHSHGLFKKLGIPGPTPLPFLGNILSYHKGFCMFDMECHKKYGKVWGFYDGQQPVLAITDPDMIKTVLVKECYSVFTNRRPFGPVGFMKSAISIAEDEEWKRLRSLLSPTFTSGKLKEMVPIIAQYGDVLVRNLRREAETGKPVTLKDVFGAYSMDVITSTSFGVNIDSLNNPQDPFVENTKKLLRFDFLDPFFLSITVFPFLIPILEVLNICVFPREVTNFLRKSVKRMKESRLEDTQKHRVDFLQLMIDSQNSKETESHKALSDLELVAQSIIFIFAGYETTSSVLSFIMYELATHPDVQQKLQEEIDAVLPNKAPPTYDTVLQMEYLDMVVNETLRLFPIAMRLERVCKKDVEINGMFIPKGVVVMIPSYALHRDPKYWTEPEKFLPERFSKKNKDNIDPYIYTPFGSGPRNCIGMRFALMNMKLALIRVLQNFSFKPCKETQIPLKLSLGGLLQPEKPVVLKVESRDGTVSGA
Sequence of P2Y purinoceptor 12 (Q9H244 whole entry): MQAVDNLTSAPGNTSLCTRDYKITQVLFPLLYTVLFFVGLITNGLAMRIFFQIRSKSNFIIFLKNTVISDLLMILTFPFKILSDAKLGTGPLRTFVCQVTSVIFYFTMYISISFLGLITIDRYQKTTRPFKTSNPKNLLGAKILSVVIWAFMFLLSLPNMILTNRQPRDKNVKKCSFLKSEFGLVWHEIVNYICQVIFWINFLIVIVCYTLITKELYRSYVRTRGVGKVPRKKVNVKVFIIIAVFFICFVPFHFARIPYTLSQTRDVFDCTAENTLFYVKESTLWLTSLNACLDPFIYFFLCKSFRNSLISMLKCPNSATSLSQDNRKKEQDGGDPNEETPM

| Compound | Stability (Liver microsome [1]) | inhibition (INH) (Cytochrome P450 3A4 [2]) | solubility [3] | IC50 (P2Y purinoceptor 12) [nM] | Activity (Platelet [4]) [%] | solubility [5] | Stability (Liver microsome [6]) | inhibition (INH) [7] | Activity (Platelet [8]) [%] | inhibition (INH) (Cytochrome P450 2C9) | inhibition (INH) (Cytochrome P450 3A4 [9]) | inhibition (INH) (Cytochrome P450 2D6) | IC50 (Platelet [10]; Homo sapiens, Platelet, Plasma) [nM] | Ratio IC50 [11] | Activity (Platelet [12]) [%] | IC50 (Platelet [10]; platelet) [nM] |
| --- | --- | --- | --- | --- | --- | --- | --- | --- | --- | --- | --- | --- | --- | --- | --- | --- |
| CCOC(=O)N1CCN(C(=O)[C@H](CCC(=O)O)NC(=O)c2cc(NC(=O)c3ccccc3)nc(-c3ccccc3)n2)CC1 | Stable | Not Active | soluble | 178 | >30 | soluble | Stable | Not Active | >60 | Not Active | Not Active | Not Active | – | – | – | – |
| CCOC(=O)N1CCN(C(=O)[C@H](CCC(=O)O)NC(=O)c2cc(C(C)(C)CO)nc(-c3ccccc3)n2)CC1 | Stable | Not Active | soluble | 21 | – | soluble | Stable | Not Active | <30 | Not Active | Not Active | Not Active | 121 | 5.8 | <70 | – |
| CCOC(=O)N1CCN(C(=O)[C@H](CCC(=O)O)NC(=O)c2cc(N3CCC(N)C3)nc(-c3ccccc3)n2)CC1 (stereo partly specified) | Stable | Not Active | soluble | 76 | – | soluble | Stable | Not Active | <30 | Not Active | Not Active | Not Active | 86 | 1.1 | <70 | – |
| CCOC(=O)N1CCN(C(=O)[C@H](CCC(=O)O)NC(=O)c2cc(NCc3ccccc3)nc(-c3ccccc3)n2)CC1 | Stable | Not Active | soluble | 122 | >30 | soluble | Stable | Not Active | >60 | Not Active | Not Active | Not Active | – | – | – | – |
| CCOC(=O)N1CCN(C(=O)[C@H](CCC(=O)O)NC(=O)c2cc(N3CC[C@H](O)C3)nc(-c3ccccc3)n2)CC1 | Stable | Not Active | soluble | 46 | – | soluble | Stable | Not Active | <30 | Not Active | Not Active | Not Active | 68 | 1.5 | <70 | – |
| CCOC(=O)N1CCN(C(=O)[C@H](CCC(=O)O)NC(=O)c2cc(N3CCCC(O)C3)nc(-c3ccccc3)n2)CC1 (stereo partly specified) | Stable | Not Active | soluble | 21 | – | soluble | Stable | Not Active | <30 | Not Active | Not Active | Not Active | 73 | 3.5 | <70 | – |
| CCOC(=O)N1CCN(C(=O)[C@H](CCC(=O)O)NC(=O)c2cc(N3CC[C@@H](O)C3)nc(-c3ccccc3)n2)CC1 | Stable | Not Active | soluble | 52 | – | soluble | Stable | Not Active | <30 | Not Active | Not Active | Not Active | 99 | 1.9 | <70 | – |
| CCOC(=O)N1CCN(C(=O)[C@H](CCC(=O)O)NC(=O)c2cc(NC(C)CO)nc(-c3ccccc3)n2)CC1 (stereo partly specified) | Stable | Not Active | soluble | 56 | – | soluble | Stable | Not Active | <30 | Not Active | Not Active | Not Active | 55 | 0.98 | <70 | – |
| CCOC(=O)N1CCN(C(=O)[C@H](CCC(=O)O)NC(=O)c2cc(N3CCOCC3)nc(-c3ccccc3)n2)CC1 | Stable | Not Active | soluble | – | – | soluble | Stable | Not Active | <30 | Not Active | Not Active | Not Active | – | – | <70 | – |
| CCOC(=O)N1CCN(C(=O)[C@H](CCC(=O)O)NC(=O)c2cc(-c3cn[nH]c3)nc(-c3ccccc3)n2)CC1 | Stable | Not Active | soluble | – | >30 | soluble | Stable | Not Active | >60 | Not Active | Not Active | Not Active | – | – | – | – |
| CCOC(=O)N1CCN(C(=O)[C@H](CCC(=O)O)NC(=O)c2cc(NC(C)COC)nc(-c3ccccc3)n2)CC1 (stereo partly specified) | Stable | Not Active | soluble | – | – | soluble | Stable | Not Active | <30 | Not Active | Not Active | Not Active | 139 | 1.4 | <70 | – |
| CCOC(=O)N1CCN(C(=O)[C@H](CCC(=O)O)NC(=O)c2cc([C@H]3C[C@@H]3COC)nc(-c3ccccc3)n2)CC1 (racemic) | Stable | Not Active | soluble | 39 | – | soluble | Stable | Not Active | <30 | Not Active | Not Active | Not Active | – | 4.9 | <70 | 192 |
| CCOC(=O)N1CCN(C(=O)[C@H](CCC(=O)O)NC(=O)c2cc([C@H]3C[C@@H]3CO)nc(-c3ccccc3)n2)CC1 (racemic) | Stable | Not Active | soluble | 23 | – | soluble | Stable | Not Active | <30 | Not Active | Not Active | Not Active | 71 | 3.1 | <70 | – |
